Assay results reported in ChEMBL document CHEMBL1134543, “A rational approach to the design of selective substrates and potent nontransportable inhibitors of the excitatory amino acid transporter EAAC1 (EAAT3). new glutamate and aspartate analogues as potential neuroprotective agents” (J Med Chem, 2001).
Calls of active or inactive are those of the source. No cut-off for these calls is given here.

Experiments:
[1] = target: Glutamate receptor ionotropic, kainate; experiment: Binding affinity towards Ionotropic glutamate receptor kainate by displacement of [3H]-kainic acid radioligand; type: protein-complex assay
[2] = target: T1, Glutamate receptor ionotropic, AMPA (Rattus norvegicus, UniProt P19490+P19491+P19492+P19493); experiment: Binding affinity towards AMPA receptor by displacement of [3H]AMPA radioligand.; type: protein-complex assay
[3] = target: T2, Excitatory amino acid transporter 3 (Rattus norvegicus) (UniProt P51907); experiment: Steady state transport rate by EAAC1 (EAAT3) in mammalian cells; type: cell-based
T2 sequence (whole entry): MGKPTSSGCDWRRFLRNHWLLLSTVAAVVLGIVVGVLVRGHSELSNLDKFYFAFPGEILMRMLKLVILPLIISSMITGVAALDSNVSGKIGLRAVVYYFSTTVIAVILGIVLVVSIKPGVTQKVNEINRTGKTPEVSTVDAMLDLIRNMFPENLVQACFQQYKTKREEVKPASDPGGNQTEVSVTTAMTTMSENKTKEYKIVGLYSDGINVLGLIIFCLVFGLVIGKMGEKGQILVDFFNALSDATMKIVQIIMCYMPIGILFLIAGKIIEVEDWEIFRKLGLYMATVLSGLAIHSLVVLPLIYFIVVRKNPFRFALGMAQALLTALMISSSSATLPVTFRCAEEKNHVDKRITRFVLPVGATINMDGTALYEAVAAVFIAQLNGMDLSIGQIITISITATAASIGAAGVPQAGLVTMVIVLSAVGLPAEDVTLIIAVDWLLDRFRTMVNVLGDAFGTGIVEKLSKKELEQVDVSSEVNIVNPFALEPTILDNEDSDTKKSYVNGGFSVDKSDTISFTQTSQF
Outline: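 Whole-cell currents from EAAC1-expressing mammalian cells (intracellular SCN-, Vm 0 mV, pH 7.4, 22 °C). Steady-state KS is taken from concentration dependence. Imax ratio is the current at saturating test compound relative to the current at saturating (1 mM) L-glutamate.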

Glutamate NMDA receptor = experiment: Binding affinity towards NMDA receptor by displacement of [3H]CGP-39653 radioligand.; type: protein-complex assay
[4] = target: Glutamate NMDA receptor (Rattus norvegicus) (UniProt P35439+Q00959+Q00960+Q00961+Q62645+Q8VHN2+Q9R1M7); experiment: Binding affinity towards NMDA receptor by displacement of [3H]CGP-39653 radioligand; Not active; type: protein-complex assay
[5] = target: Glutamate receptor ionotropic, AMPA (Rattus norvegicus) (UniProt P19491+P19492+P19493+P19490); experiment: Binding affinity towards AMPA receptor by displacement of [3H]-AMPA radioligand; Not active; type: protein-complex assay
[6] = target: T3, Excitatory amino acid transporter 3 (Rattus norvegicus, UniProt P51907); experiment: Inhibitory activity against EAAC1 (EAAT3) in absence of L-glutamic acid.
T3 sequence (P51907 whole entry): T2 sequence (whole entry)

[7] = target: Glutamate receptor ionotropic, kainate (Rattus norvegicus) (UniProt P22756+Q01812+P42260+P42264+Q63273); experiment: Binding affinity towards Ionotropic glutamate receptor kainate by displacement of [3H]-kainic acid radioligand; Not active; type: protein-complex assay
[8] = target: T3, Excitatory amino acid transporter 3; experiment: Inhibitory activity against EAAC1 (EAAT3) in presence of 20 uM L-glutamic acid.
[9] = target: T3, Excitatory amino acid transporter 3; experiment: Inhibitory activity against EAAC1 (EAAT3) in presence of 20 uM L-glutamic acid in mammalian cells; type: cell-based
[10] = target: T3, Excitatory amino acid transporter 3; experiment: Inhibitory activity against EAAC1 (EAAT3) in absence of L-glutamic acid in mammalian cells; type: cell-based
[11] = target: T1, Glutamate receptor ionotropic, AMPA; experiment: Binding affinity towards AMPA receptor by displacement of [3H]AMPA radioligand; type: protein-complex assay

SMILES | Ki [1] [µM] | Ks [3] [µM] | Ki (Glutamate NMDA receptor) [µM] | NA [4] | NA [5] | NA [7] | further results
N[C@@H](CC1=N[C@H](C(=O)O)CO1)C(=O)O | – | 31 | – | inactive | inactive | inactive | –
N[C@@H](CCC(=O)O)C(=O)O | – | 5.1 | – | – | – | – | –
N[C@@H](CCC1=N[C@H](C(=O)O)CO1)C(=O)O | 14 | 730 | 9 | – | – | – | Ki [11]: 103 µM

Further lines, with some results ahead:

Ki [1] [µM] | Ks [3] [µM] | Ki (Glutamate NMDA receptor) [µM] | NA [4] | NA [5] | NA [7] | SMILES | further results
8 | 100 | 3 | – | – | – | N[C@@H](CCc1nc(C(=O)O)co1)C(=O)O | Ki [2]: 41 µM
– | – | – | inactive | inactive | inactive | O=C(O)c1nc(-c2ccccc2)oc1C(=O)O | Ki [6]: 75 µM; Ki [8]: 530 µM
– | – | – | inactive | inactive | inactive | O=C(O)[C@H]1N=C(c2ccccc2)O[C@@H]1C(=O)O | Ki [9]: 42 µM; Ki [10]: 14 µM
